From ChEMBL document CHEMBL3351231, “Structure and antimicrobial activity of phloroglucinol derivatives from Achyrocline satureioides” (2015)
In brackets after ≈: the same amount, converted by molar mass.

Columns and labels:
Staphylococcus aureus [1] = assay: Antimicrobial activity against methicillin-sensitive Staphylococcus aureus ATCC 25923 after 24 hrs by broth microdilution method; details: ATCC 25923, 24 h
Staphylococcus aureus [2] = assay: Antimicrobial activity against methicillin-resistant and vancomycin-intermediate Staphylococcus aureus NRS402 after 24 hrs by broth microdilution method; format: functional; details: NRS402, 24 h
Outline: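 Broth microdilution per NCCLS standard; strain stored at -80 °C in BHI broth with 20% glycerol, revived on BHI at 37 °C overnight. […] Ampicillin and kanamycin included as controls.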

Candida albicans = assay: Antimicrobial activity against Candida albicans […] after 24 hrs by broth microdilution method; format: functional
Enterococcus faecalis = assay: Antimicrobial activity against Enterococcus faecalis ATCC 29212 after 24 hrs by broth microdilution method; format: functional; details: ATCC 29212, 24 h
Outline: (§1)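 Strains kept at −80 °C in BHI broth with 20% glycerol and revived on BHI at 37 °C overnight. NCCLS standard broth microdilution with 1:2 serial dilutions from 1 to 128 μM and an inoculum of 1 × 10⁵ CFU/mL. Ampicillin and kanamycin served as controls.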

Nakaseomyces glabratus = assay: Antimicrobial activity against Candida glabrata ATCC 9984 after 24 hrs by broth microdilution method; format: functional; details: ATCC 9984, 24 h
Escherichia coli = assay: Antimicrobial activity against Escherichia coli ATCC 35218 after 24 hrs by broth microdilution method; format: functional; details: ATCC 35218, 24 h
Outline: as §1

Saccharomyces cerevisiae = assay: Antimicrobial activity against Saccharomyces cerevisiae BY4741 after 24 hrs by broth microdilution method; format: functional; details: BY4741, 24 h

C=C(C)C(O)Cc1c(O)c(C(=O)C(C)CC)c(O)c2c1oc1c(C(=O)C(C)CC)c(O)c(CC=C(C)C)c(O)c12 (configuration not stated) [ACHYROFURAN]
MIC (Staphylococcus aureus [1]): < 1 µM | MIC (Staphylococcus aureus [2]): < 1 µM | MIC (Candida albicans): > 128 µM | MIC (Enterococcus faecalis): 2 µM (≈ 1.11 µg/mL) | MIC (Nakaseomyces glabratus): > 128 µM | MIC (Escherichia coli): > 128 µM | MIC (Saccharomyces cerevisiae): > 128 µM

CCc1oc(OC)c(Cc2c(O)c3c(c(C(=O)[C@@H](C)CC)c2O)OC(C)(C)C=C3)c(=O)c1C
MIC (Staphylococcus aureus [1]): > 128 µM | MIC (Staphylococcus aureus [2]): > 128 µM | MIC (Enterococcus faecalis): > 128 µM | MIC (Escherichia coli): > 128 µM

CCc1oc(=O)c(Cc2c(O)c(CC=C(C)C)c(O)c(C(=O)[C@@H](C)CC)c2O)c(O)c1C
MIC (Staphylococcus aureus [1]): 8 µM (≈ 3.56 µg/mL) | MIC (Staphylococcus aureus [2]): 8 µM (≈ 3.56 µg/mL) | MIC (Candida albicans): > 128 µM | MIC (Enterococcus faecalis): 64 µM (≈ 28.4 µg/mL) | MIC (Nakaseomyces glabratus): > 128 µM | MIC (Escherichia coli): > 128 µM | MIC (Saccharomyces cerevisiae): > 128 µM

CCc1oc(=O)c(Cc2c(OC(C)=O)c3c(c(C(=O)[C@@H](C)CC)c2OC(C)=O)OC(C)(C)C=C3)c(OC(C)=O)c1C
MIC (Staphylococcus aureus [1]): > 128 µM | MIC (Staphylococcus aureus [2]): > 128 µM | MIC (Enterococcus faecalis): > 128 µM | MIC (Escherichia coli): > 128 µM

CCc1oc(=O)c(Cc2c(O)c(C(=O)[C@@H](C)CC)c3c(c2O)C2OC2C(C)(C)O3)c(O)c1C (some centres not stated)
MIC (Staphylococcus aureus [1]): > 128 µM | MIC (Staphylococcus aureus [2]): > 128 µM | MIC (Enterococcus faecalis): > 128 µM | MIC (Escherichia coli): > 128 µM

C=C(C)C(O)Cc1c(O)c(C(=O)[C@@H](C)CC)c2oc3c4c(c(C(=O)[C@@H](C)CC)c(O)c3c2c1O)OC(C)(C)C=C4 (some centres not stated)
MIC (Staphylococcus aureus [1]): 32 µM (≈ 17.6 µg/mL) | MIC (Staphylococcus aureus [2]): 32 µM (≈ 17.6 µg/mL) | MIC (Candida albicans): > 128 µM | MIC (Enterococcus faecalis): 64 µM (≈ 35.2 µg/mL) | MIC (Nakaseomyces glabratus): > 128 µM | MIC (Escherichia coli): > 128 µM | MIC (Saccharomyces cerevisiae): > 128 µM

CCc1[nH]c(=O)c(Cc2c(O)c3c(c(C(=O)[C@@H](C)CC)c2O)OC(C)(C)C=C3)c(O)c1C
MIC (Staphylococcus aureus [1]): 32 µM (≈ 14.1 µg/mL) | MIC (Staphylococcus aureus [2]): 32 µM (≈ 14.1 µg/mL) | MIC (Enterococcus faecalis): > 128 µM | MIC (Escherichia coli): > 128 µM

NC[C@H]1O[C@H](O[C@H]2[C@H](O)[C@@H](O[C@H]3O[C@H](CO)[C@@H](O)[C@H](N)[C@H]3O)[C@H](N)C[C@@H]2N)[C@H](O)[C@@H](O)[C@@H]1O [KANAMYCIN]
MIC (Staphylococcus aureus [1]): 2.8 µM (≈ 1.36 µg/mL) | MIC (Staphylococcus aureus [2]): 240 µM (≈ 116 µg/mL) | MIC (Enterococcus faecalis): 360 µM (≈ 174 µg/mL) | MIC (Escherichia coli): > 128 µM

CCc1oc(=O)c(Cc2c(O)c3c(c(C(=O)[C@@H](C)CC)c2O)OC(C)(C)[C@@H](O)C3)c(O)c1C
MIC (Staphylococcus aureus [1]): > 128 µM | MIC (Staphylococcus aureus [2]): > 128 µM | MIC (Candida albicans): > 128 µM | MIC (Enterococcus faecalis): > 128 µM | MIC (Nakaseomyces glabratus): > 128 µM | MIC (Escherichia coli): > 128 µM | MIC (Saccharomyces cerevisiae): > 128 µM

C=C(C)[C@@H]1Cc2c(O)c(Cc3c(O)c(C)c(CC)oc3=O)c(O)c(C(=O)[C@@H](C)CC)c2O1
MIC (Staphylococcus aureus [1]): 32 µM (≈ 14.2 µg/mL) | MIC (Staphylococcus aureus [2]): 64 µM (≈ 28.3 µg/mL) | MIC (Candida albicans): > 128 µM | MIC (Enterococcus faecalis): 64 µM (≈ 28.3 µg/mL) | MIC (Nakaseomyces glabratus): > 128 µM | MIC (Escherichia coli): > 128 µM | MIC (Saccharomyces cerevisiae): > 128 µM

CCc1oc(=O)c(Cc2c(O)c(C(=O)[C@@H](C)CC)c3c(c2OC)C=CC(C)(C)O3)c(OC)c1C
MIC (Staphylococcus aureus [1]): > 128 µM | MIC (Staphylococcus aureus [2]): > 128 µM | MIC (Enterococcus faecalis): > 128 µM | MIC (Escherichia coli): > 128 µM

CC1(C)S[C@@H]2[C@H](NC(=O)[C@H](N)c3ccccc3)C(=O)N2[C@H]1C(=O)O [AMPICILLIN]
MIC (Staphylococcus aureus [1]): < 1 µM | MIC (Staphylococcus aureus [2]): 120 µM (≈ 41.9 µg/mL) | MIC (Enterococcus faecalis): 8.8 µM (≈ 3.07 µg/mL) | MIC (Escherichia coli): > 128 µM

CCc1oc(=O)c(Cc2c(O)c3c(c(C(=O)[C@@H](C)CC)c2O)OC(C(C)(C)O)C3)c(O)c1C (some centres not stated)
MIC (Staphylococcus aureus [1]): > 128 µM | MIC (Staphylococcus aureus [2]): > 128 µM | MIC (Enterococcus faecalis): > 128 µM | MIC (Escherichia coli): > 128 µM

CCc1oc(=O)c(Cc2c(O)c3c(c(C(=O)[C@@H](C)CC)c2O)OC(C)(C)CC3)c(O)c1C
MIC (Staphylococcus aureus [1]): > 128 µM | MIC (Staphylococcus aureus [2]): > 128 µM | MIC (Enterococcus faecalis): > 128 µM | MIC (Escherichia coli): > 128 µM

CCc1oc(OC)c(Cc2c(O)c(C(=O)[C@@H](C)CC)c3c(c2OC)C=CC(C)(C)O3)c(=O)c1C
MIC (Staphylococcus aureus [1]): > 128 µM | MIC (Staphylococcus aureus [2]): > 128 µM | MIC (Enterococcus faecalis): > 128 µM | MIC (Escherichia coli): > 128 µM

CCc1oc(=O)c(Cc2c(O)c3c(c(C(=O)[C@@H](C)CC)c2O)OC(C)(C)C=C3)c(O)c1C
MIC (Staphylococcus aureus [1]): 64 µM (≈ 28.3 µg/mL) | MIC (Staphylococcus aureus [2]): 64 µM (≈ 28.3 µg/mL) | MIC (Candida albicans): > 128 µM | MIC (Enterococcus faecalis): > 128 µM | MIC (Nakaseomyces glabratus): > 128 µM | MIC (Escherichia coli): > 128 µM | MIC (Saccharomyces cerevisiae): > 128 µM

COc1c(-c2ccccc2)oc2c(OC)c(O)cc(O)c2c1=O [GNAPHALIIN]
MIC (Staphylococcus aureus [1]): > 128 µM | MIC (Staphylococcus aureus [2]): > 128 µM | MIC (Candida albicans): > 128 µM | MIC (Enterococcus faecalis): > 128 µM | MIC (Nakaseomyces glabratus): > 128 µM | MIC (Escherichia coli): > 128 µM | MIC (Saccharomyces cerevisiae): > 128 µM

CCc1oc(=O)c(Cc2c(O)c(CCC(C)C)c(O)c(C(=O)[C@@H](C)CC)c2O)c(O)c1C
MIC (Staphylococcus aureus [1]): 4 µM (≈ 1.79 µg/mL) | MIC (Staphylococcus aureus [2]): 4 µM (≈ 1.79 µg/mL) | MIC (Enterococcus faecalis): 32 µM (≈ 14.3 µg/mL) | MIC (Escherichia coli): > 128 µM

CCc1oc(=O)c(Cc2c(O)c3c(c(C(=O)[C@@H](C)CC)c2O)OC(C)(C)C(Br)=C3)c(O)c1C
MIC (Staphylococcus aureus [1]): 16 µM (≈ 8.34 µg/mL) | MIC (Staphylococcus aureus [2]): 8 µM (≈ 4.17 µg/mL) | MIC (Enterococcus faecalis): > 128 µM | MIC (Escherichia coli): > 128 µM
